# bovine MsrA act: bovine MsrA enzyme activators, primary screen, biochemical, absorbance, HTS. Methionine sulfoxide reductase A (Bos taurus). purified bovine MsrA, absorbance read-out. activation, % at 10.6 µM. actives 0.3% (n = 360,000). AID 602163, 2012; in the data active = activation above about 7.5%;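 also: 0% = vehicle and 100% = reference activator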
# PKA-R2B act: activators of PKA-R2B holoenzyme, primary screen, biochemical, fluorescence polarization, Cy5-IP20, human; activation, % at 11.4 µM; AID 504700, 2011; actives 0.079% (n = 340,000); PKA-R2B holoenzyme dissociation; R2B truncated from residue 108, S112A mutant; 0% DMSO only, 100% 113 µM cGMP; cAMP-dependent protein kinase catalytic subunit beta (Homo sapiens) + cAMP-dependent …;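 active = activation above a cutoff set at the mean over all compounds plus 3 SD, cut at about 18% in these data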;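 also: higher means more holoenzyme dissociation and a rise in polarization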
# Target sequence (P31323 whole entry, looked up, other chains not shown, the tested form may be a part): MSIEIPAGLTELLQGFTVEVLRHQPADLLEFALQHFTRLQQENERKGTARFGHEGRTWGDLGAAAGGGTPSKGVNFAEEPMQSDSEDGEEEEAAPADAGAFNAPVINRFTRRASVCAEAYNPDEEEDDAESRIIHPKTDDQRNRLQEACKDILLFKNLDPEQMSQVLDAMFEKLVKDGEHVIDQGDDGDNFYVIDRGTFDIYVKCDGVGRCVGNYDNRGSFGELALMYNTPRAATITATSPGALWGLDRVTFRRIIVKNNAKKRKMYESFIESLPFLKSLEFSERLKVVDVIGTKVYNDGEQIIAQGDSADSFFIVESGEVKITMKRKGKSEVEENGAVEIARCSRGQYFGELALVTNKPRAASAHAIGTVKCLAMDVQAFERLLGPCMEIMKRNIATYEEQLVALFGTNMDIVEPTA
# MsrA inhibitor: bovine MsrA enzyme inhibitors, primary screen, biochemical, absorbance, HTS. purified bovine MsrA, absorbance read-out. inhibition, % at 15.5 µM. actives 0.75% (n = 360,000). AID 651718, 2012;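 also: 0% = vehicle wells with enzyme and 100% = reference inhibitor wells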
# IMP-1 inhibitor: IMP-1 metallo-beta-lactamase inhibitors, primary screen, biochemical, epi-absorbance readout, Pseudomonas aeruginosa enzyme; metallo-beta-lactamase IMP-1 (Pseudomonas aeruginosa); purified IMP-1, nitrocefin hydrolysis, epi-absorbance fluorescence; inhibition, % at 5.6 µM; actives 0.45% (n = 290,000);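 active = inhibition above the mean plus 3 SD of all compounds in the same screening run, cut at about 4.5% in these data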;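 also: 0% = IMP-1 with DMSO and 100% = DMSO wells lacking enzyme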
#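 System: purified IMP-1 / Input: IMP-1 dispensed at 0.2 nM / Medium: 50 mM HEPES pH 7.1, 50 µM ZnSO4, 0.05% Brij 35 / Timing: 15 min enzyme–compound preincubation, then 25 min nitrocefin reaction, 25 °C / Technique: plate fluorescence quenching by hydrolysis product, ex 480/em 530 nm / Repeats: singlicate testing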
# PKA-R1A act: activators of PKA-R1A holoenzyme, primary screen, biochemical, fluorescence polarization, Cy5-IP20, bovine R1A, mouse PKAc. cAMP-dependent protein kinase type I-alpha regulatory subunit (Bos taurus) + …. PKA-R1A dissociation; scaled: DMSO 0%, 113 µM cGMP 100%. activation, % at 11.4 µM. actives 0.083% (n = 340,000). AID 504707, 2011;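 active = percent activation above the mean of all tested compounds plus 3 SD, cut at about 19% in these data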;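 also: higher means more PKAc released from R1A so a rise in polarization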
# VIM-2 inhibitor: VIM-2 metallo-beta-lactamase inhibitors, primary screen, biochemical, epi-absorbance readout, Pseudomonas aeruginosa enzyme | actives 0.89% (n = 290,000) | AID 1527, 2009 | inhibition, % at 5.6 µM | purified VIM-2, nitrocefin hydrolysis, epi-absorbance fluorescence;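 active = inhibition above the mean of all tested compounds plus 3 SD, cutoff set per screening run, cut at about 7.5% in these data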;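 also: red hydrolysis product quenches plate fluorescence so inhibitors raise well fluorescence; 0% = enzyme with DMSO and 100% = DMSO without enzyme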
# MsrA inh confirm: bovine MsrA inhibitors, retest, confirmation, biochemical, absorbance, HTS | shares compounds with MsrA inhibitor | purified bovine MsrA, absorbance read-out | inhibition, % at 15.5 µM | actives 41% (n = 2,300) | AID 651822, 2012;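 also: coupled to thioredoxin reductase with NADPH and selenocystamine and DMSO as substrate; 0% = vehicle only and 100% = full effect of reference inhibitor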
# Starred values were filed as active, the others as inactive; . = not tested or not shown. Only some compounds are listed: those with a hit (about 2.1% of all), similar ones and a draw of the others. Rule as the data show it, unless noted: active = inhibition above about 4.5%; inactive = the rest.
SMILES,bovine MsrA act,PKA-R2B act,MsrA inhibitor,IMP-1 inhibitor,PKA-R1A act,VIM-2 inhibitor,MsrA inh confirm
COc1ccc(-c2cc(=O)c3c(O)c(OC)c(OC)c(OC)c3o2)cc1,-3,-6,0,.,1,.,.
CSc1ccc(/C=N/NC(=O)c2ccccc2Cl)cc1,-8,-16,5.8*,-2,-13,-3,4
Nc1ccc(-c2nnnn2-c2ccc(N)cc2)cc1,-2,-7,-1,-2,-3,0,.
O=C(N/N=C/c1cn(-c2ccccc2)nc1-c1ccc2c(c1)OCCO2)c1ccncc1,0,-5,5.0*,-1,-5,-3,1
O=c1[nH]c(-c2ccncc2)nc2ccccc12,-4,-5,-1,-3,-2,-1,.
N#C/C(=C(/O)CN1CCOCC1)c1nc2ccccc2s1,-14,-6,4.8*,-1,-10,0,4
COc1ccc2cc(S(=O)(=O)c3ccccc3)c(=O)oc2c1,-5,2,5.3*,-1,-1,-1,4
O=C(N/N=C/c1ccc(N2CCOCC2)cc1)c1ccc(O)cc1,-6,-1,5.6*,-2,0,-5,4.8*
COc1cc(/C=N/NC(=O)c2cc(-c3ccc4c(c3)OCO4)n[nH]2)ccc1O,-11,-3,5.5*,-4,-10,-2,3
O=C(c1ccco1)N(CCO)Cc1cc2cc3c(cc2[nH]c1=O)OCO3,-1,-5,6.1*,-5,-8,-1,3
CC(Nc1c([N+](=O)[O-])c(=O)oc2ccccc12)c1ccccc1 (stereo unspecified),-11,-10,25*,-1,-8,0,21*
O=C(c1ccccc1Cl)N1CCSCCS1(=O)=O,.,.,1,.,.,.,.
Cc1ccc(C(=O)c2ccc(CC(=O)O)n2C)cc1,-5,-3,4,.,2,.,.
O=C(Nc1nnc(-c2ccncc2)o1)c1ccc(Br)s1,-2,-3,5.8*,-4,-7,-3,3
O=C1CN(C(=O)/C=C/c2cc(Br)ccc2F)CCN1,0,-10,0,-2,-6,-2,.
COc1cc(/C=N/NC2=NS(=O)(=O)c3ccccc32)cc(OC)c1OC,-4,0,5.5*,-3,0,-3,4.6*
COc1ccc(NC2=NC(=S)N(c3ccccc3C)C23CCCCC3)cc1,-2,2,2,-5,-5,-4,.
COc1ccc(OC)c(CNS(=O)(=O)c2ccccc2Br)c1,.,.,0,.,.,.,.
C/C(=N\Nc1ccc(C(=O)O)cc1)c1ccc(-n2ccnc2)cc1,-3,-5,6.5*,-3,-1,1,4.5*
O=C(COc1ccc2c(-c3ccccc3)cc(=O)oc2c1)NCC1CCC(C(=O)O)CC1 (stereo unspecified),-2,4,5.0*,-2,1,-1,3
COCc1cc(C)nc(N/N=C/c2ccc(-c3ccc(Cl)cc3[N+](=O)[O-])o2)c1C#N,-4,8,6.4*,-4,6,-2,2
COc1ccc(Nc2nc(C)c(C(C)=O)s2)cc1,-5,.,5.4*,.,.,.,3
O=c1ccc(S(=O)(=O)N2CCCC2)cn1Cc1ccc(Cl)cc1Cl,-3,-1,1,.,-8,.,.
COc1ccc(/C=C/C(=O)NC(=S)NNC(=O)c2cccnc2)cc1OC,-8,1,5.6*,1,-1,-6,5.6*
COc1cccc2[nH]c3c(N4CCCCC4)ncnc3c12,-3,-7,2,-2,5,6,.
SMILES,bovine MsrA act,PKA-R2B act,MsrA inhibitor,IMP-1 inhibitor,PKA-R1A act,VIM-2 inhibitor,MsrA inh confirm
O=C(Cc1cccc(NC(=O)C2CCCN(C(=O)C3CCCCC3)C2)c1)Nc1ccc(C(=O)N2CCOCC2)cc1 (stereo unspecified),-1,-5,-1,.,-19,.,.
O=C(O)CCCNC(=O)/C(=C\C=C\c1ccccc1)NC(=O)c1ccccc1Cl,1,-6,5.8*,-1,-11,-2,3
CCSc1nc(N2CCOCC2)c2c(c1C#N)CCCC2,-5,-10,13*,-2,-4,-3,13*
Nc1nnc(CC(=O)N/N=C/c2ccc(-c3ccccc3)o2)s1,-5,2,6.6*,-3,-6,-3,7.9*
O=C1NCCN(Cc2c(F)cccc2Cl)C1CC(=O)N1CCCCO1 (stereo unspecified),-15,3,0,-1,-3,-1,.
O=c1[nH]ncc(N/N=C\c2cccs2)c1Cl,-2,-5,9.1*,-1,-5,0,6.2*
CN(C)c1ccc(/C=N/NC(=O)CNC(=O)c2ccc3c(c2)OCCO3)cc1,-10,-13,5.1*,-3,-1,-3,5.1*
Cc1cccc(NC(=O)c2nc[nH]c2C(=O)N2CCN(c3ccccc3)CC2)c1,1,-3,0,.,0,.,.
CC(C)(C)NC(=O)C(c1ccc(C(F)(F)F)cc1)n1c(=O)c(-c2ccco2)nc2ccccc21 (stereo unspecified),.,.,-1,.,.,.,.
COc1ccc(-c2cc(=O)c3cccc(CC(=O)O)c3o2)cc1,.,.,5.0*,.,.,.,4.6*
Cc1cc(=O)c2c(ccc3c(=O)cc(C)[nH]c32)[nH]1,.,.,1,.,.,.,.
Cc1cc(C)nc(NS(=O)(=O)c2ccc(N/C=C3\CCCC3=O)cc2)n1,-8,0,5.2*,-3,-1,-2,5.5*
COc1ccc2nc3oc(C(=O)NCc4cccs4)cc3cc2c1,-6,-3,0,-1,3,-3,.
CC1CCCC(NC(=O)c2ccc3c(c2)NC(=O)CS3)C1C (stereo unspecified),-3,-6,-1,-2,2,-1,.
O=C(CCCN1C(=O)/C(=C/c2cccc(Br)c2)SC1=S)N1CCOCC1,2,-4,-1,-3,-12,-2,.
COC(=O)c1cc2c(c3c4ccccc4n(S(=O)(=O)c4cccc(C)c4)c13)C(=O)N(Cc1ccccc1OC)C2,.,.,1,.,.,.,.
Cc1cc(C)c(CN2CCN(CCCn3cnc(C(=O)Nc4ccc(C)c(C)c4)n3)CC2)c(C)c1,-1,-2,1,.,10,.,.
O=C(COC(=O)CCCN1C(=O)c2cccc3cccc(c23)C1=O)Nc1ccc(Cl)cc1,-5,-5,4.8*,-3,4,0,1
Cc1ccc2nc(NC(=O)c3ccc(Br)o3)sc2c1,-7,-2,0,2,-6,1,.

# Assay outcomes from PubChem.
